# Assay results gathered from unrelated publications.
# Each line is one published result; the experiments were not run side by side.
# Target: Dual specificity protein kinase CLK1 (CLK1, Homo sapiens, UniProt P49759)
read-out,mode,technique,concentration,measurement,result,SMILES
enzyme activity,inhibitor,radiometric,2 µM,inhibition,97.3%,Cn1cncc1C1=CN(c2ncnc3[nH]cnc23)CCS1
enzyme activity,inhibitor,,10 µM,activity vs control,2.2%,c1nc2c(Nc3ccc4c(c3)OCCO4)nc(Nc3ccc4c(c3)OCCO4)nc2[nH]1
cell-free assay,,competition with immobilised ligand,1 µM,remaining binding,100%,O=C(O)c1cc(-c2ccc(C3CCNCC3)cc2)c2ccc(-c3ccc(C(F)(F)F)cc3)cc2c1
cell-free assay,,,0.5 µM,remaining signal,99.6%,N#CCCc1ccc2c(c1)-c1[nH]c3ccc([N+](=O)[O-])cc3c1CC(=O)N2
enzyme activity,inhibitor,radiometric,1 µM,remaining activity,89%,CC(C)(C)c1nc(-c2cccc(NS(=O)(=O)c3c(F)cccc3F)c2F)c(-c2ccnc(N)n2)s1
enzyme activity,inhibitor,radiometric,1 µM,remaining activity,62%,Cc1cnc(NC2CCOCC2)nc1-n1cnc(C(=O)NC(CN)c2cc(F)cc(Cl)c2)c1 (stereo not shown)
cell-free assay,,competition with immobilised ligand,1 µM,remaining binding,98%,O=C(O)[C@H]1[C@H](Cn2nnc3ccccc3c2=O)CC[C@@H]1C(=O)c1ccc(OCCC2CCOCC2)cc1
cell-free assay,,,0.5 µM,remaining signal,102%,O=C1NC(=O)c2cc(Nc3ccc(F)cc3)c(Nc3ccc(F)cc3)cc21
enzyme activity,inhibitor,,5 µM,remaining activity,74.9%,O=C(Nc1cnn(-c2csc(C(=O)NC3COC3)c2)c1)Nc1c(F)cccc1Cl
cell-free assay,,competition with immobilised ligand,1 µM,remaining binding,98%,O=C(N1CCS(=O)(=O)CC1)N1C[C@H](c2ccc(OC(F)(F)F)cc2)C[C@H](c2nc(C3CC3)no2)C1
enzyme activity,inhibitor,,5 µM,remaining activity,81%,O=C(Nc1cnn(-c2csc(C(=O)NC3COC3)c2)c1)Nc1ccccc1Cl
cell-free assay,,competition with immobilised ligand,0.1 µM,remaining binding,23%,CNC(=O)c1ccc(Nc2ncc(C(F)(F)F)c(NCc3nccnc3N(C)S(C)(=O)=O)n2)cc1
enzyme activity,inhibitor,,1 µM,inhibition,3%,COc1cc2ncnc(Nc3ccc(Oc4ccccc4)cc3C)c2cc1OC
enzyme activity,inhibitor,,0.1 µM,inhibition,0.7%,CC/C(=N\NC(=O)NCc1cccc(O)c1)c1ccc(O)c(C)c1O
enzyme activity,inhibitor,,0.1 µM,activity vs control,97%,Cc1cc(NC(=O)c2cccc3cc(-c4cccc5[nH]nc(N)c45)ccc23)ccc1F
cell-free assay,,competition with immobilised ligand,1 µM,remaining binding,98%,CNCc1ccccc1-c1csc([C@@H](C)Nc2nc(C)nc3cc(OC)c(OC)cc23)c1
cell-free assay,,,0.5 µM,remaining signal,85.2%,Oc1cccc(-c2nc(N3CCOCC3)c3oc4ncccc4c3n2)c1
enzyme activity,inhibitor,,0.1 µM,inhibition,1%,COc1cc(-c2cc(-c3ccc(N4CCNCC4)cc3)cnc2C)cc(OC)c1OC
cell-free assay,,competition with immobilised ligand,1 µM,remaining binding,83%,Cc1nc(Cc2cccc(C(F)(F)F)c2)sc1-c1ccc(C(N)=O)nc1
enzyme activity,inhibitor,,1 µM,inhibition,-3%,CN1CC(Oc2cnc(C#N)cc2-c2ccn3nc(NC(=O)C4CC4)cc3c2)C1
cell-free assay,,,0.5 µM,remaining signal,105%,COc1cc2c(Nc3ccc(Br)cc3F)ncnc2cc1OCC1CCN(C)CC1
cell-free assay,,competition with immobilised ligand,1 µM,remaining binding,69%,CNC(=O)Nc1ccc2c(c1)CC[C@@]21OC(=O)N(CC(=O)N(Cc2ccc(F)cc2)[C@@H](C)C(F)(F)F)C1=O
